# Rows were chosen to be rich in hits. Some 5.8% of all compounds tested hit in one or more screens of this group.
# ROMK primary: modulates human ROMK potassium channel activity; B-score at 10 µM; AID 1918; Tet-inducible ROMK, thallium flux fluorescence; actives lie on both sides; 2% of 130,000 active;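 active = signal ratio slope over the read window, or its plate-corrected B-score, at least 3 SD from the plate mean, either direction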;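 note: B-score of the F/F0 ratio slope over 7 to 12 s after thallium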
# Target sequence (P48048 whole entry, looked up): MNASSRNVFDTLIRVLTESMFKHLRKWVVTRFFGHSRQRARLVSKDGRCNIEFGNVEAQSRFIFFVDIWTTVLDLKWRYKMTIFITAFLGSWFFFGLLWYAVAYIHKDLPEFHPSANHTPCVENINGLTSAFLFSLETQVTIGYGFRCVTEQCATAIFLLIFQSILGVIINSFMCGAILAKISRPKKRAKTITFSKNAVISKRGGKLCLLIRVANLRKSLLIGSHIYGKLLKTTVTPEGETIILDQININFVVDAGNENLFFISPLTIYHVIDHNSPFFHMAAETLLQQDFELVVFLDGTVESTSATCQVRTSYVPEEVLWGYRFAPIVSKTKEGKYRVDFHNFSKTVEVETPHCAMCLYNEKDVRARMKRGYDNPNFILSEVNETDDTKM
# 14-3-3 Bad PPI: disrupts binding of bovine 14-3-3 zeta to phospho-Bad peptide; TR-FRET 14-3-3zeta/Dy647-pBad peptide displacement, 1 h; inhibition, % at 21.7 µM; 0.71% of 220,000 active; P63103;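 active = inhibition above about 70%, limit read from the data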;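 note: 0% = full 14-3-3 plus peptide FRET controls and 100% = background without 14-3-3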
# Target sequence (P63103 whole entry, looked up): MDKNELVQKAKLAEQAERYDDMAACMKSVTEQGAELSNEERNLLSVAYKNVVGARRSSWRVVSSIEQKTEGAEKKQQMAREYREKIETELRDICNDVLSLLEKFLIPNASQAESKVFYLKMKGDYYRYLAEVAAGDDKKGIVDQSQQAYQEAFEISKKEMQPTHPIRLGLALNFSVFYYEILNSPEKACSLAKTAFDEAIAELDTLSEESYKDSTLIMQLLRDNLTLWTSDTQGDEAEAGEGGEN
# RBBP9 inh: blocks human serine hydrolase RBBP9 | recombinant RBBP9, FP-Rh probe fluorescence polarization | O75884 | AID 1515 | inhibition, % at 7.94 µM | 0.2% of 220,000 active;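 active = inhibition above the campaign mean of all tested compounds plus 3 SD, cut at about 14% in these data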;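 note: plate controls were DMSO wells with RBBP9 for no effect and wells lacking RBBP9 protein for full effect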
#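 Measured by: FP readout at 525/598 nm; material: recombinant human RBBP9; also added: Serine-hydrolase probe FP-Rh, 375 nM pre-mixing; medium: Tris buffer pH 8.0, NaCl, Pluronic; replication: one well per compound; doses: one concentration, 7.94 µM nominal, 0.794% DMSO; timing: preincubation 30 min plus labeling 45 min at 25 °C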
# Cl transport mod: modulates chloride dependent transport by human KCC2 | Q9H2X9 | KCC2 cells, thallium flux FluoZin-2 fluorescence | B-score of Tl+ flux slope (higher = more flux/activation; lower = inhibition) at 10 µM | 2.2% of 190,000 active | AID 1456;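 active = thallium flux slope and its plate-corrected score both differing from the plate sample mean at a set confidence after two filtering rounds, in either direction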;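 note: slope of fluorescence scaled to starting intensity during 10 to 20 s after thallium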
# NCF1 inh: p47phox (human) inhibition; P14598; AID 1274; inhibition, % at 24.7 µM; 0.53% of 220,000 active; p47phox/p22phox peptide binding, fluorescence polarization, 2 h;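 active = inhibition above about 30%, limit read from the data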;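 note: 0% = p47phox with labelled peptide and 100% = labelled peptide alone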
# WT yeast gro inh: growth inhibition of WT yeast, mitochondrial fusion screen; mitochondrial fusion phenotypic screen, WT strain; inhibition, % at 10 µM; 2.1% of 190,000 active; AID 1362; in the data active = inhibition above about 58%; tested in S. cerevisiae
# An asterisk follows results filed as active; / = no result shown.
SMILES,ROMK primary,14-3-3 Bad PPI,RBBP9 inh,Cl transport mod,NCF1 inh,WT yeast gro inh
COc1ccc(C(=O)NC(=S)NCCc2ccccc2)cc1,-0.746,-2.6,3.9,0.769,-11.7,-1.7
Cc1ccc(S(=O)(=O)N(C)C)cc1NC(=O)C(C)OC(=O)/C=C/c1cccs1 (centres undefined),/,-4.1,-8.3,-1.53,-3.4,/
O=C(OC1CCN(c2ncc(C(F)(F)F)cc2Cl)CC1)c1ccccc1,/,-6.9,-2.1,-0.547,-15.3,64.4*
Cc1noc(C)c1COc1ccc(C(=O)OCC(=O)Nc2c(C)n(C)n(-c3ccccc3)c2=O)cc1,-0.122,6.2,-7.3,-2.26,0.8,0.5
Cc1nc(-c2cccc(NS(=O)(=O)c3ccc4ccccc4c3)c2)cs1,/,1.1,-19.7,-1.06,-35.2,60.1*
Oc1[nH]c2c(Cl)cc(Cl)cc2c1N=NC(=S)NCC1CCCO1 (centres undefined),/,-10.8,-9.9,55.5*,4.1,39.8
O=C1N=C(C=c2ccc(=Cc3[nH]c(=O)[nH]c3O)cc2)C(=O)N1,/,-1.3,-8.7,-0.777,-25.3,/
C/C(=N\NC(=S)NCCc1ccccc1)c1ccc(C)cc1,/,-8.7,-9.7,2.91*,-24.2,53.6
O=C(NCC(c1cccnc1)N1CCN(c2ccc(F)cc2)CC1)c1ccco1 (centres undefined),/,-0.2,-2.7,0.19,-12.0,-3.4
CCCn1c(/C=N/Nc2nc3ccccc3[nH]2)nc2ccccc21,-0.987,2.6,-1.0,-0.778,-18.8,58.1*
CCOCCCNC(=O)CN1CCN(c2ccc(F)cc2)CC1,/,73.5*,1.9,0.0228,-22.5,-14.0
CCN(CC)C(=O)C1CC(=O)N(c2ccc(F)c(Cl)c2)C1 (centres undefined),/,/,-5.8,0.295,/,59.1*
Cc1ccc(Nc2nc(-c3c(C)nc4ccccn34)cs2)cc1,2.22,3.8,-2.7,-0.211,-1.3,70.9*
Cc1ccc(C(=O)OCCN2CCN(c3ncc(C(F)(F)F)cc3Cl)CC2)cc1,/,-1.6,1.6,/,-8.7,67.3*
O=C(Nc1ccc(Oc2ccccc2)cc1)C1CCN(c2ncccn2)CC1,/,78.5*,-8.3,-0.605,-13.8,-1.6
CCOC(=O)Cn1nc(C)c(NC(=O)COc2ccc(OC)cc2)c1C,/,-3.1,6.9,4.45,-10.9,/
S=C(Nc1ccccc1)N1CCCCCCC1,0.157,-10.9,-6.8,-0.00706,6.3,-3.1
O=C(Nc1ccc(Cl)cc1)N1CCC(c2nc(-c3cccs3)no2)CC1,-0.214,10.1,-6.7,/,5.1,49.3
COC(=O)C1=C(Nc2ccc(C)cc2)C=C(C)C(C(=O)OC)C1c1ccc(OC)cc1 (centres undefined),1.16,-4.0,5.4,-0.635,-7.3,70.3*
CC(=O)N1CCC(N(CCN2CCOCC2)C(=S)Nc2ccccc2C)CC1,0.308,0.9,-11.3,0.987,-4.5,14.6
CCOc1ccccc1C(=O)NCc1ccc2c(c1)OCO2,/,2.5,-3.9,/,11.7,6.2
COc1cc(OC)cc(C(=O)Nc2nc(-c3ccccc3)c(-c3ccccc3)o2)c1,/,2.6,-4.5,9.96*,-20.9,44.8
CC[n+]1oc(-c2ccccc2)cc1C,0.15,1.2,1.8,-1.64,5.5,14.9
CN(C)c1ccc(N=Cc2nc(-c3ccccc3)oc2O)cc1,-2.16,-18.9,-4.7,-2.41,58.4*,-4.5
CC(Sc1n[nH]c(N)n1)C(=O)Nc1cccc(S(=O)(=O)N2CCOCC2)c1 (centres undefined),-0.401,-1.6,-8.9,0.161,-9.9,-14.2
SMILES,ROMK primary,14-3-3 Bad PPI,RBBP9 inh,Cl transport mod,NCF1 inh,WT yeast gro inh
O=C(NCc1ccco1)c1cccn2c(=O)c3cc4ccccc4cc3nc12,-0.774,25.2,-0.9,0.00541,17.3,38.5
COc1ccc(/C=N/NC(=O)C2COc3ccccc3O2)cc1OC (centres undefined),1.18,-1.5,5.1,0.249,-4.0,3.7
COC(=O)C(=N/Nc1ccccc1C(=O)OC)/C(C)=N/O,0.89,4.5,-2.4,0.251,-16.7,/
COc1ccccc1CNC(=O)c1ccc(N2CCOCC2)c([N+](=O)[O-])c1,0.43,1.3,5.6,-1.26,-4.7,3.2
N#CCSc1ncnc2sc3c(c12)CCC3,/,-6.6,1.1,0.3,-42.3,7.9
O=C1Nc2ccc(F)cc2C12Nc1ccccc1-c1nnc(SCc3ccccc3F)nc1O2 (centres undefined),-0.712,/,-5.7,/,43.2*,41.6
CCc1nnc(NC(=O)C2Cc3ccccc3CN2S(=O)(=O)c2ccc(C)cc2)s1 (centres undefined),/,-8.5,-6.2,-0.313,-32.8,78.7*
CC(C)N1CCC(N2CCN(CC#Cc3ccccc3)CC2CCO)CC1 (centres undefined),0.00934,-2.5,0.5,/,3.2,1.5
CC(Nc1ccc(Br)cn1)c1cc(Cl)ccc1O (centres undefined),-0.252,-9.6,-8.5,/,-2.3,72.5*
Cc1ccc2cc(CN(Cc3nnnn3C3CCCCC3)CC3CCCO3)c(=O)[nH]c2c1 (centres undefined),/,-11.7,-2.7,-0.38,-9.3,11.7
COC(=O)c1ccc2c(=O)n(CC3CCCO3)c(SCC(=O)NCCc3ccc(S(N)(=O)=O)cc3)nc2c1 (centres undefined),0.182,-3.8,-1.6,0.728,-2.7,-3.0
O=C(O)Cn1c(CC(=O)N2CCCC2)nc2ccccc21,/,42.9,2.2,0.223,0.0,63.4*
COc1cc2c(cc1NC(=O)c1cccc(F)c1)CCCC2,0.154,-3.8,1.8,1.3,-4.4,37.6
Cc1ccc(NC(=S)NC(C)CCc2ccccc2)cc1C (centres undefined),-1.76,-17.7,-8.3,-1.38,-2.5,67.5*
CCOC(=O)c1cnc(-n2nc(C)cc2C)nc1NCCc1ccccc1,-1.16,-1.2,-4.5,/,-8.8,74.1*
CCOc1ccc(N2CC(C(=O)Nc3ccccc3N3CCOCC3)CC2=O)cc1 (centres undefined),0.685,10.2,5.9,/,2.6,2.2
O=C(NCc1ccc2[nH]c3c(c2c1)CCCC3)c1ccc(S(=O)(=O)N2CCCCC2)cc1,0.167,-3.1,-12.0,-0.631,-205.8,2.1
Cc1ccc(-n2c(=S)[nH]c3sc4c(c3c2=O)CCc2ccccc2-4)cc1,/,6.7,2.2,9.12*,-9.3,-2.1
O=C(CN1/C(=C(/O)c2ccccc2)C(=O)c2ccccc2S1(=O)=O)c1ccccc1,-0.995,-2.1,0.0,0.0695,-42.6,64.2*
CC1CCN(C(=O)C2CCN(S(=O)(=O)c3cc(Cl)ccc3Cl)CC2)CC1,/,1.3,4.3,/,-6.7,/
S=C(Nc1ccc(Cl)cc1Cl)Nc1ccccc1Oc1ccccc1,/,-19.4,-11.3,25*,-15.1,5.9
CCC1(C)Cc2sc3c(=O)[nH]c(=S)[nH]c3c2CO1 (centres undefined),-0.296,-5.5,-0.3,-0.954,-2.2,7.2
O=[N+]([O-])c1cccc(/C=N/NC2CCS(=O)(=O)C2)c1 (centres undefined),/,0.3,6.2,1.04,-8.4,/
